From ChEMBL document CHEMBL3244352, “Synthesis and analgesic activity of some spiro[dibenz[b,f]oxepin-10,4'-piperidine] derivatives” (J Med Chem, 1979)

Test system: Mus musculus
Assay: Analgesic activity in CD-1 Charles River mouse assessed as inhibition of phenyl-p-benzoquinine-induced writhing at 25 mg/kg, po administered 15 to 90 mins prior to phenyl-p-benzoquinine challenge measured after 5 mins relative to control
Assay type: functional
Settings: not given
How it was run: (§1)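 Male CD-1 Charles River mice (18-24 g), five per group, were given the drug 15, 30, 60 and 90 min before an injection of 0.125% phenyl-p-benzoquinone in 5% aqueous ethanol. The vehicle was distilled water with a few drops of Tween 80. Writhes were counted for 10 min, starting 5 min after the injection, with mice held singly in beakers. The read-out was percent inhibition of writhes versus vehicle-treated mice.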
Compound Br.O=C1c2ccccc2Oc2ccccc2C12CCN(CC1CC1)CC2 has an inhibition in vivo at 25 mg/kg of 59%.

Test system: not listed separately
Assay: Ratio of ED50 for neurotoxicity in CD-1 Charles River mouse by rotarod test to ED50 for inhibition of phenyl-p-benzoquinine-induced writhing in CD-1 Charles River mouse
Assay type: toxicity, organism-based
Settings: CD-1, mouse, in vivo; read-out: Ratio ED50
Work on Cl.O=C1c2cc(F)ccc2Oc2ccccc2C12CCNCC2 yielded a selectivity ratio of 17.6.

Test system: Mus musculus
Assay: Potency index, ratio of propoxyphene ED50 to compound ED50 for inhibition of phenyl-p-benzoquinine-induced writhing in sc dosed CD-1 Charles River mouse
Assay type: functional
Settings: not given
How it was run: (§2)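 Writhing ED50s came from male CD-1 mice, ten per dose, tested at peak time after sc or po dosing, with four doses plus a vehicle control (water with Tween 80) in randomized order. Writhes were counted for 10 min, beginning 5 min after 0.125% phenyl-p-benzoquinone. ED50 was estimated by linear regression of percent inhibition, and ratios were formed from these ED50s.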
In the case of Br.CN1CCC2(CC1)C(=O)c1cc(F)ccc1Oc1ccccc12, the “Ratio ED50” value is reported as 2. With Cl.O=C1c2cc(F)ccc2Oc2ccccc2C12CCNCC2 the “Ratio ED50” value was 2.

Test system: Mus musculus
Assay: Analgesic activity in po dosed CD-1 Charles River mouse measured for 15 to 60 mins by tail flick test relative to control
Assay type: functional
Settings: not given
Work on Cl.O=C1c2cc(F)ccc2Oc2ccccc2C12CCNCC2 yielded an ED50 of 51.4 mg/kg.

Species on record: Mus musculus
Assay: animal or person
Assay type: functional
Settings: CD-1 Charles River, sc
With Br.O=C1c2ccccc2Oc2ccccc2C12CCN(CC1CC1)CC2 the ED50 was 6 mg/kg. Br.CN1CCC2(CC1)C(=O)c1cc(F)ccc1Oc1ccccc12 showed an ED50 of 1.9 mg/kg. CC(C)=CCN1CC[C@]2(C)c3cc(O)ccc3C[C@H]1[C@H]2C [(+)-PENTAZOCINE] showed an ED50 of 2.4 mg/kg. For Br.O=C1c2ccccc2Oc2ccccc2C12CCN(CCO)CC2, the ED50 was 2.8 mg/kg. In the case of Br.CN1CCC2(CC1)C(=O)c1cc(Cl)ccc1Oc1ccccc12, the ED50 is reported as 3.5 mg/kg. For Cl.O=C1c2cc(F)ccc2Oc2ccccc2C12CCNCC2, the ED50 was 1.6 mg/kg. For Br.CN1CCC2(CC1)C(=O)c1ccccc1Oc1ccccc12, the ED50 was 5.2 mg/kg. For Br.O=C1c2cc(Cl)ccc2Oc2ccccc2C12CCNCC2, the ED50 was 3.7 mg/kg. With CN1CC[C@]23c4c5ccc(O)c4O[C@H]2[C@@H](O)C=C[C@H]3[C@H]1C5.CN1CC[C@]23c4c5ccc(O)c4O[C@H]2[C@@H](O)C=C[C@H]3[C@H]1C5.O=S(=O)(O)O the ED50 was 0.36 mg/kg. Compound Br.O=C1c2cc(Cl)ccc2Oc2ccccc2C12CCN(CCO)CC2 has an ED50 of 7 mg/kg. Br.O=C1c2ccccc2Oc2ccccc2C12CCN(CCc1ccccc1)CC2 gave an ED50 of 21 mg/kg. Work on Br.O=C1c2ccccc2Oc2ccccc2C12CCNCC2 yielded an ED50 of 1.7 mg/kg. With CCC(=O)O[C@](Cc1ccccc1)(c1ccccc1)[C@H](C)CN(C)C [PROPOXYPHENE] the ED50 was 3.9 mg/kg.

Test system: Mus musculus
Assay: Analgesic activity in CD-1 Charles River mouse assessed as inhibition of phenyl-p-benzoquinine-induced writhing at 25 mg/kg, sc administered 15 to 90 mins prior to phenyl-p-benzoquinine challenge measured after 5 mins relative to control
Assay type: functional
Settings: route subcutaneous
How it was run: as §1
In the case of C#CCN1CCC2(CC1)C(=O)c1cc(Cl)ccc1Oc1ccccc12, the inhibition in vivo at 25 mg/kg is reported as 32%. In the case of O=C1c2cc(Cl)ccc2Oc2ccccc2C12CCN(CCCOc1ccccc1)CC2, the inhibition in vivo at 25 mg/kg is reported as 54%. Compound O=C1c2cc(Cl)ccc2Oc2ccccc2C12CCN(CCc1ccccc1)CC2 has an inhibition in vivo at 25 mg/kg of 30%. In the case of Br.CCN1CCC2(CC1)C(=O)c1cc(Cl)ccc1Oc1ccccc12, the inhibition in vivo at 25 mg/kg is reported as 67%. In the case of Br.CCCN1CCC2(CC1)C(=O)c1cc(Cl)ccc1Oc1ccccc12, the inhibition in vivo at 25 mg/kg is reported as 22%. Compound Br.O=C1c2cc(Cl)ccc2Oc2ccccc2C12CCN(CC1CC1)CC2 has an inhibition in vivo at 25 mg/kg of 31%. With Br.O=C1c2ccccc2Oc2ccccc2C12CCN(CCCOc1ccccc1)CC2 the inhibition in vivo at 25 mg/kg was 55%. Compound Br.O=C(CCCN1CCC2(CC1)C(=O)c1cc(Cl)ccc1Oc1ccccc12)c1ccc(F)cc1 has an inhibition in vivo at 25 mg/kg of 49%. Br.C#CCN1CCC2(CC1)C(=O)c1ccccc1Oc1ccccc12 gave an inhibition in vivo at 25 mg/kg of 57%. CC(C)=CCN1CCC2(CC1)C(=O)c1cc(Cl)ccc1Oc1ccccc12 showed an inhibition in vivo at 25 mg/kg of 42%. Work on Br.C=CCN1CCC2(CC1)C(=O)c1cc(Cl)ccc1Oc1ccccc12 yielded an inhibition in vivo at 25 mg/kg of 37%.

Test system: Mus musculus
Assay: Potency index, ratio of propoxyphene ED50 to compound ED50 for inhibition of phenyl-p-benzoquinine-induced writhing in po dosed CD-1 Charles River mouse
Assay type: functional
Settings: not given
How it was run: as §2
With Br.CN1CCC2(CC1)C(=O)c1cc(F)ccc1Oc1ccccc12 the “Ratio ED50” value was 10. In the case of Cl.O=C1c2cc(F)ccc2Oc2ccccc2C12CCNCC2, the “Ratio ED50” value is reported as 10.

Test system: Mus musculus
Assay: Analgesic activity in CD-1 Charles River mouse assessed as inhibition of phenyl-p-benzoquinine-induced writhing at 5 mg/kg, po administered 15 to 90 mins prior to phenyl-p-benzoquinine challenge measured after 5 mins relative to control
Assay type: functional
Settings: not given
How it was run: as §1
In the case of Br.O=C(CCCN1CCC2(CC1)C(=O)c1ccccc1Oc1ccccc12)c1ccc(F)cc1, the inhibition in vivo at 5 mg/kg is reported as 67%.

Test system: Mus musculus
Assay: Analgesic activity in CD-1 Charles River mouse at 25 mg/kg, sc measured for 15 to 60 mins by tail flick test relative to control
Assay type: functional
Settings: route subcutaneous
How it was run: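 Male CD-1 mice, ten per group, were restrained and given an intense light-beam stimulus, and tail-flick latency was recorded. Two baseline readings were taken. Mice were excluded if their readings differed by more than 1 s or if including them would widen the group spread beyond 3 s. A cutoff was set from the baselines. Drug was given sc (vehicle 10 mL/kg), and mice were tested at 15, 30, 45 and 60 min. Responses beyond the cutoff counted as analgesia, reported as percent.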
Compound C#CCN1CCC2(CC1)C(=O)c1cc(Cl)ccc1Oc1ccccc12 has an Activity of 10%. With O=C1c2cc(Cl)ccc2Oc2ccccc2C12CCN(CCCOc1ccccc1)CC2 the Activity was 0%. With O=C1c2cc(Cl)ccc2Oc2ccccc2C12CCN(CCc1ccccc1)CC2 the Activity was 0%. Compound Br.CN1CCC2(CC1)C(=O)c1cc(F)ccc1Oc1ccccc12 has an Activity of 30%. Br.CCN1CCC2(CC1)C(=O)c1cc(Cl)ccc1Oc1ccccc12 gave an Activity of 0%. With Br.CCCN1CCC2(CC1)C(=O)c1cc(Cl)ccc1Oc1ccccc12 the Activity was 10%. Compound Br.O=C1c2ccccc2Oc2ccccc2C12CCN(CCO)CC2 has an Activity of 40%. Br.O=C1c2cc(Cl)ccc2Oc2ccccc2C12CCN(CC1CC1)CC2 gave an Activity of 0%. Br.O=C1c2ccccc2Oc2ccccc2C12CCN(CCCOc1ccccc1)CC2 gave an Activity of 20%. Br.O=C(CCCN1CCC2(CC1)C(=O)c1ccccc1Oc1ccccc12)c1ccc(F)cc1 showed an Activity of 60%. Cl.O=C1c2cc(F)ccc2Oc2ccccc2C12CCNCC2 gave an Activity of 75%. Br.O=C(CCCN1CCC2(CC1)C(=O)c1cc(Cl)ccc1Oc1ccccc12)c1ccc(F)cc1 showed an Activity of 20%. Br.C#CCN1CCC2(CC1)C(=O)c1ccccc1Oc1ccccc12 showed an Activity of 20%. With Br.CN1CCC2(CC1)C(=O)c1ccccc1Oc1ccccc12 the Activity was 13%. For Br.C=CCN1CCC2(CC1)C(=O)c1cc(Cl)ccc1Oc1ccccc12, the Activity was 10%. Br.O=C1c2cc(Cl)ccc2Oc2ccccc2C12CCN(CCO)CC2 gave an Activity of 30%. Br.O=C1c2ccccc2Oc2ccccc2C12CCN(CCc1ccccc1)CC2 gave an Activity of 40%. Br.O=C1c2ccccc2Oc2ccccc2C12CCNCC2 gave an Activity of 60%.

Test system: Mus musculus
Assay: Ratio of ED50 for inhibition of phenyl-p-benzoquinine-induced writhing in po dosed CD-1 Charles River mouse to ED50 for inhibition of phenyl-p-benzoquinine-induced writhing in sc dosed CD-1 Charles River mouse
Assay type: functional
Settings: not given
How it was run: as §2
For Br.CN1CCC2(CC1)C(=O)c1cc(F)ccc1Oc1ccccc12, the “Ratio ED50” value was 1. In the case of Br.CN1CCC2(CC1)C(=O)c1cc(Cl)ccc1Oc1ccccc12, the “Ratio ED50” value is reported as 1.5. In the case of Cl.O=C1c2cc(F)ccc2Oc2ccccc2C12CCNCC2, the “Ratio ED50” value is reported as 1. For Br.O=C1c2cc(Cl)ccc2Oc2ccccc2C12CCNCC2, the “Ratio ED50” value was 2. In the case of Br.O=C1c2ccccc2Oc2ccccc2C12CCNCC2, the “Ratio ED50” value is reported as 4.5. In the case of CCC(=O)O[C@](Cc1ccccc1)(c1ccccc1)[C@H](C)CN(C)C [PROPOXYPHENE], the “Ratio ED50” value is reported as 6.3.

Test system: Mus musculus
Assay: Analgesic activity in sc dosed CD-1 Charles River mouse measured for 15 to 60 mins by tail flick test relative to control
Assay type: functional
Settings: not given
With Br.CN1CCC2(CC1)C(=O)c1cc(Cl)ccc1Oc1ccccc12 the ED50 was 13.2 mg/kg. For Br.O=C1c2cc(Cl)ccc2Oc2ccccc2C12CCNCC2, the ED50 was 12 mg/kg.

Test system: Mus musculus
Assay: Analgesic activity in po dosed CD-1 Charles River mouse assessed as inhibition of phenyl-p-benzoquinine-induced writhing administered 15 to 90 mins prior to phenyl-p-benzoquinine challenge measured after 5 mins
Assay type: functional
Settings: not given
Br.CN1CCC2(CC1)C(=O)c1cc(F)ccc1Oc1ccccc12 showed an ED50 of 2 mg/kg. Br.CN1CCC2(CC1)C(=O)c1cc(Cl)ccc1Oc1ccccc12 gave an ED50 of 5.2 mg/kg. Compound Cl.O=C1c2cc(F)ccc2Oc2ccccc2C12CCNCC2 has an ED50 of 2.2 mg/kg. For Br.O=C1c2cc(Cl)ccc2Oc2ccccc2C12CCNCC2, the ED50 was 7.7 mg/kg. Work on Br.O=C1c2ccccc2Oc2ccccc2C12CCNCC2 yielded an ED50 of 7.5 mg/kg. Compound CCC(=O)O[C@](Cc1ccccc1)(c1ccccc1)[C@H](C)CN(C)C [PROPOXYPHENE] has an ED50 of 24.6 mg/kg.
